Experimental findings from the RNAGym collection of RNA variant scans (doi:10.1126/science.aae0568) are described below.

B1: tRNA (parent)
chain: GUUCCGUUGGCGUAAUGGUAACGCGUCUCCCUCCUAAGGAGAAGACUGCGGGUUCGAGUCCCGUACGGAACG

This sample holds only a part of the variants without activity. A value given as a limit tells only on which side of the number the result lay.

This data set covers variants of B1. The data set is described as follows: yeast fitness relative to wild type (ratio to wild type); higher = fitter; tRNA-Arg(CCU), competitive growth, 37 C, YPD. In outline:
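Genotype frequency changes were the basis for Darwinian fitness relative to wild type. The frequencies came from 100-nucleotide paired-end sequencing of gene amplicons from the start population and each end population of pooled yeast strains with tRNA-Arg(CCU) gene variants at the native locus. Competition ran in YPD at 37°C for 24 hours in six replicates, genotypes needed ≥ 100 starting reads, and estimates < 0.5 were set to 0.5.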
On to A21U C31G A40U G50C C61A C66U, for which the yeast fitness was 0.513.
The value for A20U A36G G38A A40U A42G was at most 0.5; that for A21G G23A A45C G52A was 0.517; that for A21G C61A G67A was 0.532.
Take A21C C34G G48C: the yeast fitness was at most 0.5.
The figure for A20G G67A A69C is 0.563.
Take A20U A37G: the yeast fitness was 0.892.
As for A21G G44C A69U, the yeast fitness was found to be 0.681.
The figure for A21G C29U is 0.944.
The figure for A21G U26C G48C is 0.615; for A21C C30G A69C it is 0.542; for A21C C24A U32A it is at most 0.5.
The figure for A21G G67U A70U is 0.607; for A21G C27U A69U it is 0.772; for A20U C31A G52A C66U it is 0.527.
Take A20G C46G C49G: the yeast fitness came to 0.565.
The value for A21C C27U A57G C62U was 0.507; that for A21U C22G C66U was 0.568.
For A21C U26G, the yeast fitness stood at 0.642.
The figure for A21U C49U U54A is at most 0.5; for A21G U32A C66U it is 0.512; for A21G A45C C62U G68C A69G it is at most 0.5.
The figure for A21C C24U U26A G38C C46G C62U A65C is at most 0.5; for A21U A42U G44C C60G C62G it is at most 0.5.
A21U A42G U59A C60A A69U: the yeast fitness is at most 0.5.
Consider A21C G39A A65C, for which the yeast fitness is at most 0.5.
The value for A21G A43U G58C C60A C66U was at most 0.5.
The figure for A21C C60G C62G A70C is at most 0.5; for A21U C66A it is 0.574.
On to A21C A45U G48C C62U, for which the yeast fitness was at most 0.5.
The figure for A20U C27G C29A A65G is at most 0.5; for A21G G23A C27U C66U it is 0.533.
The figure for A21G A40G C49G U59G G67C is at most 0.5; for A20U G23C U35G it is 0.643.
On to A20G G23A G38A, for which the yeast fitness is at most 0.5.
For A20U C31U C66A, the yeast fitness was at most 0.5.
The value for A21C U32C C60G was at most 0.5; that for A21C C27G C29A A65C was at most 0.5.
The figure for A20U A37C G38C is at most 0.5.
The value for A21G A36G A42U was 0.75; that for A21U A40C was 0.727.
In the case of A21U C30G C31U G48C, the yeast fitness worked out at 0.753.
As for A21U C55G, the yeast fitness was 0.527.
The figure for A21C C46G C49G G56A is 0.528; for A21C C34U it is 0.536; for A20G G25A C31G C62A it is at most 0.5.
As to A20U A21U C34G G63C, the yeast fitness is at most 0.5.
The value for A21C C22U G38C A40C C62A was 0.559; that for A21G A37G C60G was at most 0.5.
As for A20U G38C A65G, the yeast fitness is at most 0.5.
With A21U A70U, the yeast fitness was 0.754.
Turning to A21U A43G, the yeast fitness came out at 0.752.
The value for A21C C33G C34G U54A was at most 0.5; that for A21U C46G U47C G56A C60A was at most 0.5; that for A20G G44A was 0.962.
The value for A21U A65U was 0.793; that for A20U U47G G52C was at most 0.5; that for A20G G48C was 1.
The figure for A21C C29G is 0.622; for A21C U35C it is 0.856.
With A21G A37C A57C G58A, the yeast fitness was at most 0.5.
Consider A21C U28C, for which the yeast fitness is 0.852.
On to A21G C55U C66U, for which the yeast fitness was at most 0.5.
Turning to A21C A42G, the yeast fitness worked out at 0.751.
A21G U59C: the yeast fitness was 0.883.
The figure for A21C G41A G48C G51C G52C is at most 0.5; for A20U C29U C49G C55A G68C it is at most 0.5.
The value for A20U G25C A65U A69C was 0.587; that for A21G C46U G56C A69U was at most 0.5; that for A21U G23A A37U was at most 0.5.
As for A21U C29A, the yeast fitness amounted to 0.751.
With A20G U54G A57U, the yeast fitness is at most 0.5.
The figure for A20G U54C A70C is 0.578.
The value for A21G C61G C62U was at most 0.5.
Turning to A21C U64A, the yeast fitness is 0.799.
Regarding A21G U26C C27G G48C G67A, the yeast fitness was at most 0.5.
A21C G23C G52C: the yeast fitness was at most 0.5.
The value for A20G G38C A45C G51A was at most 0.5; that for A20U A21G C27G was at most 0.5.
The figure for A21G C34G A40G is 0.572.
The value for A21G C31G C66A was 0.505.
For A21U A37U A40U G50C G56C, the yeast fitness was at most 0.5.
A20U C33A C66A: the yeast fitness is at most 0.5.
The value for A20G G50C G63C G67C was at most 0.5; that for A21U C34G G52A C61A was 0.553.
For the variant A20U A21U, the yeast fitness was 0.61.
The value for A21C C33U C61A A70C was 0.578; that for A21G C27G C33G was at most 0.5; that for A21C C29G C33A A42C C62A was 0.52.
The value for A20U C24U A42U C46A C55U C61G was 0.518; that for A20U U26A was 0.754.
The value for A21G U59C A65U G67C A70C was at most 0.5; that for A20U A36G G68A was 0.574.
In the case of A20U C60U A69U, the yeast fitness was found to be 0.672.
The value for A20U U54C was 0.758.
The value for A21U C24G C49A U54G was 0.56.
The figure for A20U C27G C29U is at most 0.5; for A21C A43G G48C it is at most 0.5; for A20U A40G it is 0.903.
A20U C27G C29A G58A: the yeast fitness was at most 0.5.
Regarding A21C G38A G58C, the yeast fitness amounted to 0.503.
On to A21C C61U A70U, for which the yeast fitness was 0.623.
The figure for A21G C29U A37U G63C is at most 0.5; for A20G U28C C62A it is at most 0.5.
Turning to A21C C29G G68C, the yeast fitness was determined as 0.557.
On to A20U C22U U47A, for which the yeast fitness is at most 0.5.
The value for A21U C27G C33U C34A C66U was at most 0.5; that for A20U C34U A42U was at most 0.5; that for A21U C34G G51C G63C A65C was at most 0.5.
For the variant A21U A42C U47G G63A A69U, the yeast fitness is at most 0.5.
Take A20U A43G G51A A69C: the yeast fitness was at most 0.5.
As for A20U G23A G63A A70U, the yeast fitness is at most 0.5.
The figure for A20U C30U C31G A43G G44A U47A C49G is 0.595; for A21G A42U G67A it is 0.54.
The value for A21C C27U C49U G58C C61A A65U A69U was at most 0.5; that for A20U A45U A69U was 0.726.
A21G A69U: the yeast fitness is 1.07.
In the case of A21G C30G A36G C46G A57U, the yeast fitness worked out at 0.551.
The figure for A21G G56U G58C is 0.661.
With A21C C22G A69C, the yeast fitness is at most 0.5.
The value for A21C C24U U32A C62G was 0.539.
As for A21G G56A, the yeast fitness was 1.08.
The figure for A21G U32C U59G C61U C66U A70C is 0.572; for A20U C22U it is 0.716; for A21U C34G A42U C61U it is at most 0.5.
A21G C33G G38A A69C: the yeast fitness was at most 0.5.
The value for A21G C22A G63C G67A was at most 0.5.
The figure for A21G A45C C49U C55U is 0.531.
The figure for A21C A43U G50A G52U A69C is 0.554; for A21G C62U it is 0.924; for A20U C30U A57G A65U it is at most 0.5.
With A20U A40U G44C U53G, the yeast fitness is at most 0.5.
The figure for A20U C34A C66A is at most 0.5; for A21C A65C G67U it is at most 0.5.
The value for A21G A43U C49U U53C C61G was at most 0.5; that for A21C C24A C33A G48C was 0.579; that for A21C G63C was 0.779.
For A21G U28G C62G, the yeast fitness is at most 0.5.
Turning to A21C A40C, the yeast fitness was determined as 0.734.
The figure for A20G G23C A69C is at most 0.5; for A20U A42U A45G it is 0.532.
Regarding A20U A36U, the yeast fitness stood at 0.639.
The figure for A21U C22A G50C is 0.575; for A21G C22A G50C it is at most 0.5; for A21G C49G U59C it is 0.583.
The figure for A20U G68A is 0.843; for A20U G68C it is 0.86.
Regarding A20U C24A G51C, the yeast fitness was at most 0.5.
As to A21C C62U C66A, the yeast fitness is at most 0.5.
The value for A21C U28A G68A was at most 0.5; that for A20U U35C was 0.949.
The figure for A21C C22G G38C A57C is 0.524; for A20G U47C G50C it is at most 0.5; for A21G A36G G38C G50A it is at most 0.5.
The figure for A20U G63A is 0.932; for A21U A37U it is 0.672; for A21G C49U U59G it is 0.619.
For the variant A21G A45C U59C A69G, the yeast fitness was found to be 0.539.
The value for A20U C22G G23A A43U G50A was at most 0.5.
The figure for A20U U32A A65C is at most 0.5.
Regarding A20U C46A, the yeast fitness turned out to be 0.858.
Consider A20G U28G C31U, for which the yeast fitness turned out to be 0.588.
For the variant A21U C61A G67A, the yeast fitness was at most 0.5.
The figure for A21G C30U U53A A57U A65U is at most 0.5.
The figure for A20U C61U is 0.836; for A21C U53G it is 0.567.
The value for A21U A69C A70G was 0.594.
